Source: PubChem BioAssay
The list is not random: actives were taken first. Their share in the collection is about 3.4%.
ANO1 block: TMEM16A chloride channel inhibitors, primary screen, cell-based, HTS; AID 588511, 2011; actives 1.2% (n = 310,000); normalized B-score (activity score, 25-100; higher = stronger inhibition) at 10 µM; HEK293 TMEM16A/YFP iodide influx fluorescence, ionomycin; Anoctamin-1 (Mus musculus), Q8BHY3;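 active means ratio plate-corrected score three or more library SD toward inhibition, starting fluorescence score within five deviations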;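 further: score derived from kinetic fluorescence span divided by baseline fluorescence per well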
ANO1 activ: TMEM16A chloride channel activators or potentiators, primary screen, cell-based, HTS | HEK293 TMEM16A/YFP-H148Q/I152L, iodide quench fluorescence; active compounds read low | actives 0.3% (n = 340,000) | B-score at 10 µM;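 active means fluorescence-ratio B-score plate-corrected deviation score at least 3 library SD below zero, with starting fluorescence score within 5 deviations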;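 further: channel opened by trigger with iodide after compound preincubation; score built on the fluorescence ratio of max minus min over baseline; more negative score means more quench and so TMEM16A activation or potentiation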
CHT block: inhibitors of human choline transporter CHT. High affinity choline transporter 1 (Homo sapiens), Q9GZV3. CHT-expressing cells, membrane potential dye, choline response; active compounds read low. B-score at 10 µM. actives 0.86% (n = 310,000);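 active means B-score over 3 SD under the library average, and starting fluorescence ratio not unusually high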;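 further: choline stimulus applied at its EC90 after an EC20 pre-addition; B-score computed on integrated fluorescence ratio after choline addition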
Target sequence (Q9GZV3 whole entry, looked up): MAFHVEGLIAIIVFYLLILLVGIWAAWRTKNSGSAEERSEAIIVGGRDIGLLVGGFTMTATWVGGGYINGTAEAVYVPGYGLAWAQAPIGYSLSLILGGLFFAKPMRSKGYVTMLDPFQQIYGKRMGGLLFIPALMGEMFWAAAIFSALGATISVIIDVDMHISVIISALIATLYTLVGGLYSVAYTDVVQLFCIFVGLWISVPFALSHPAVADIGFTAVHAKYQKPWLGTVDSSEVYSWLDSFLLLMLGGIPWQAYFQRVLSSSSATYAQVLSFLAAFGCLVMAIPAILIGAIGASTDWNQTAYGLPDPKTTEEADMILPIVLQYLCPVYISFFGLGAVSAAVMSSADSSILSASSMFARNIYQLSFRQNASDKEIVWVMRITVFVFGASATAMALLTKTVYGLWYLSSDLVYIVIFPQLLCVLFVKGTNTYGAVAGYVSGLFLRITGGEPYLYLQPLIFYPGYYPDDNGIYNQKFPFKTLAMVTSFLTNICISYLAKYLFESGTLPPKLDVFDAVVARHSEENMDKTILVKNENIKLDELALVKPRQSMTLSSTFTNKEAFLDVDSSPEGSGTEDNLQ
VIM-2 inh: VIM-2 metallo-beta-lactamase inhibitors, primary screen, biochemical, epi-absorbance readout, Pseudomonas aeruginosa enzyme | purified VIM-2, nitrocefin hydrolysis, epi-absorbance fluorescence | inhibition, % at 5.6 µM | actives 0.89% (n = 290,000);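 active means inhibition above the mean of all tested compounds plus 3 SD, cutoff set per screening run, cut at about 7.5% in these data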;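 further: red hydrolysis product quenches plate fluorescence so inhibitors raise well fluorescence; 0% = enzyme with DMSO and 100% = DMSO without enzyme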
CHT allo act: CHT positive allosteric modulators, primary screen, cell-based, membrane potential dye, choline EC20 | High affinity choline transporter 1 (Homo sapiens), Q9GZV3 | CHT-expressing cells; active compounds read high; LV-AA mutant CHT in HEK293 cells | B-score at 10 µM | actives 0.49% (n = 310,000) | AID 488977, 2010;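 active means initial fluorescence not abnormally high and integrated response B-score, plate-corrected, over 3 SD above library mean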
IMP-1 inh: IMP-1 metallo-beta-lactamase inhibitors, primary screen, biochemical, epi-absorbance readout, Pseudomonas aeruginosa enzyme. metallo-beta-lactamase IMP-1 (Pseudomonas aeruginosa). purified IMP-1, nitrocefin hydrolysis, epi-absorbance fluorescence. inhibition, % at 5.6 µM. actives 0.45% (n = 290,000). AID 1556, 2009;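 active means inhibition above the mean plus 3 SD of all compounds in the same screening run, cut at about 4.5% in these data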;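 further: 0% = IMP-1 with DMSO and 100% = DMSO wells lacking enzyme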
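System – purified recombinant IMP-1 beta-lactamase · Input – IMP-1 dispensed at 0.2 nM · Timing – 15 min preincubation plus 25 min reaction at 25 °C · Signal – Epi-absorbance fluorescence, 480 nm excitation, 530 nm emission · Measure – percent IMP-1 inhibition derived from blank-referenced optical density · Controls – Enzyme-plus-DMSO low control, enzyme-free DMSO high control · Replication – singlicate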
CHT block conf: CHT inhibitors, confirmation, cell-based, membrane potential dye, duplicate. actives 70% (n = 2,400). shares compounds with CHT block. CHT activity remaining % of control (active compounds read low), % at 10 µM. CHT-expressing cells, choline membrane potential dye; LV-to-AA substituted CHT, HEK293 cells;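 active means choline transporter activity left, mean of duplicates at 10 µM, below buffer-only control mean minus 3 SD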;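 further: depolarization triggered by choline at its EC90 following an EC20 pre-addition; 0% = hemicholinium-3 full block and 100% = buffer-only control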
HEK293 CHT ctr: membrane potential effects in parental HEK293, counter-screen for CHT inhibitor project, cell-based, membrane potential dye | shares compounds with CHT block | choline response; active = decrease or increase beyond buffer ±3SD | membrane potential ratio readout (active if shifted either direction beyond buffer ±3SD; no single direction) at 10 µM | actives 4% (n = 2,400) | AID 493222, 2011;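 further: parental cells lack the transporter so any hit is non-specific; ratio is peak minus trough fluorescence over baseline after EC90 choline challenge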
Active calls of the source: *; i = inactive; . = not tested or not shown.

SMILES	ANO1 block	ANO1 activ	CHT block	VIM-2 inh	CHT allo act	IMP-1 inh	CHT block conf	HEK293 CHT ctr
COc1ccc(Cl)cc1N(C)C(=O)CCc1nc(-c2ccc(C)cc2)no1	i	i	i	-6	i	-2	.	.
O=C(COC(=O)COc1ccccc1)Nc1ncc([N+](=O)[O-])s1	.	i	.	.	.	.	.	.
COc1ccc2c(c1)CC(C)C/C2=N\NC(=O)c1ccco1 (configuration not stated)	i	i	-9.5*	-2	i	-2	58%*	i
Cc1ccc(-c2nc3ncccc3o2)cc1NC(=O)c1ccccc1	i	i	-6.7*	-2	i	-2	i	i
CCn1c(SCC(=O)Nc2nncs2)nnc1C(C)NC(=O)c1ccccc1Br (configuration not stated)	i	i	i	-1	i	-3	.	.
O=C(COc1ccccc1Cl)NNC(=O)c1ccc2c(=O)n3c(nc2c1)CCC3	.	i	.	.	.	.	.	.
CC(OC(=O)CC1CCCC1)C(=O)Nc1ccc(S(N)(=O)=O)cc1 (configuration not stated)	i	i	i	.	i	.	.	.
O=C(NCC(c1cccnc1)N1CCN(c2ccccc2F)CC1)c1cccc(Cl)c1 (configuration not stated)	i	i	-6.9*	0	i	1	i	i
CC(=O)Nc1ccc(C(=O)Nc2cccc(S(=O)(=O)N(C)c3ccccc3)c2)cc1	.	i	.	.	.	.	.	.
Oc1cccc(/C=N/N(Cc2ccccc2)c2ccccc2)c1	i	i	i	0	i	0	.	.
CC(=O)NS(=O)(=O)c1ccc(NC(=S)NC(=O)Cc2ccccc2)cc1	i	i	-7.5*	-2	i	-2	i	i
CN(C)CCOC(=O)Cc1ccc(Cl)cc1	i	i	-10*	-1	i	-2	63%*	i
COc1ccc(-c2c(-c3ccccc3OC)oc3ccccc23)cn1	.	i	.	.	.	.	.	.
COc1ccc(C(=O)C[n+]2cccc(Br)c2)cc1	i	i	-19*	-1	i	-4	-0.1%*	i
O=C(Cc1ccc(S(=O)(=O)N2CCOCC2)s1)Nc1ccc(N2CCOCC2)cc1	i	i	-5.1*	-4	i	-3	i	i
CCc1cccc(CC)c1NC(=O)c1cccc(S(=O)(=O)N2CCN(C)CC2)c1	i	i	-5.8*	-4	i	-4	39%*	i
Cc1cc(C(=O)Cn2ncc(Cl)c(Cl)c2=O)c(C)n1CC(F)(F)F	i	i	-5.6*	1	i	-2	44%*	i
CCc1nn(CCCC(=O)N2CCc3ccccc3C2)c(=O)c2cc3occc3n12	i	i	-5.7*	-1	i	-2	58%*	-9*
C(=N\Nc1nc2ccccc2[nH]1)/c1ccncc1	i	i	i	-6	i	-5	.	.
O=C(Nc1ccncc1)C1CCN(S(=O)(=O)c2cccc(C(F)(F)F)c2)CC1	.	i	.	.	.	.	.	.
O=C(NC1CCCCC1)c1ccc(S(=O)(=O)N2CCOCC2)cc1	i	i	i	-2	i	-2	.	.
Cn1c2ccccc2c(=O)c2c(=O)n(-c3ccc(F)cc3)c(C3CCCCC3)nc21	.	i	.	.	.	.	.	.
O=C(Nc1ccc(S(=O)(=O)Nc2cnc3ccccc3n2)cc1)c1cc(F)c(F)cc1Cl	i	i	-6.6*	-2	i	-3	27%*	i
CCCCn1c(NC(C)CC)nc2c1c(=O)[nH]c(=O)n2C (configuration not stated)	i	i	-5.5*	-2	i	-2	37%*	-8.9*
Cc1ccc(-c2ccc(/C=N/N3C(=O)C4C5C=CC(C6CC56)C4C3=O)o2)c([N+](=O)[O-])c1 (configuration not stated)	i	i	i	-1	i	-3	.	.
SMILES	ANO1 block	ANO1 activ	CHT block	VIM-2 inh	CHT allo act	IMP-1 inh	CHT block conf	HEK293 CHT ctr
COc1ccc(CNC(=O)COC(=O)CC2CCCC2)cc1	i	i	-5.4*	-2	i	-4	i	i
CCCn1nc([N+](=O)[O-])c(C(C#N)c2nc3ccccc3s2)c(Cl)c1=O (configuration not stated)	100*	i	-14*	-5	i	-8	17%*	i
Cc1csc(NC(=O)CSc2nc(C(C)C)nc3ccccc23)n1	i	i	-5.9*	-3	i	-1	60%*	i
Cc1cccc(OCC(O)Cn2c(=N)n(Cc3ccccc3)c3ccccc32)c1 (configuration not stated)	i	i	-12*	0	i	0	57%*	i
Cc1ccc(S(=O)(=O)N[C@H](C(=O)NCC2CCC(C(=O)O)CC2)C(C)C)cc1 (some centres not stated)	i	i	i	-2	i	-2	.	.
COc1cccc(CN2CCNC(=O)C2CC(=O)NCCn2nc(C)cc2C)c1OC (configuration not stated)	i	i	i	-1	i	-1	.	.
O=S(=O)(c1ccccc1)n1ccc(-c2cnc(-c3ccccc3)s2)n1	i	i	i	-3	i	-4	.	.
O=C(C1CCN(CCCc2ccccc2)CC1)N(CCc1ccccc1)Cc1ccccc1	i	i	-8.2*	-1	i	-2	23%*	3.5*
COc1ccc(NS(=O)(=O)c2ccc(NC(=O)c3ccccc3Br)cc2)nn1	i	i	-8.5*	-4	i	-3	19%*	i
CCc1noc(C)c1C(=O)N1CCN(S(=O)(=O)c2c(C)c(C)cc(C)c2C)CC1	i	i	i	.	i	.	.	.
COC(=O)c1ccc(NC(=O)c2ccc(F)cc2)o1	i	i	i	-2	i	-2	.	.
CCOC(=O)C1(Cc2ccccc2)CCN(Cc2ccon2)CC1	i	i	i	-2	i	-2	.	.
